OX1R antag-1: antagonists of human orexin 1 receptor (OX1R). Orexin/Hypocretin receptor type 1 (Homo sapiens), O43613. inhibition, % at 6.6 µM. AID 485270, 2010. OX1R-expressing cells, FRET antagonist read-out. actives 1.8% (n = 330,000); in the data active = inhibition mostly above about 38%, no sharp cut-off; inactive = mostly below about 40%
CHO parental Ca: ATP-evoked calcium signal inhibitors, parental CHO, primary screen, counter-screen for OX1R antagonist project, cell-based, fluorescence, Fluo-8 calcium dye; parental CHO-K1, ATP-induced calcium, Fluo-8 fluorescence; inhibition, % at 5.6 µM; actives 0.63% (n = 330,000); AID 463079, 2010;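 active = inhibition above that plate's mean sample inhibition plus 3 SD, cut at about 26% in these data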
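Material: parental CHO cells / Compound: single nominal dose of 5.6 µM per compound / Signal: Fluo-8 fluorescence / Replicates: singlicate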
GalR3 antag: GalR3 antagonists in HEK293 cells, primary screen, cell-based, fluorescence readout; Galanin receptor type 3 (Homo sapiens), O60755; HEK293 GalR3-CNG cAMP membrane potential fluorescence; galR3 body fused to GalR1 C-terminus; inhibition, % at 3 µM; actives 0.44% (n = 360,000); AID 651719, 2012;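 active = inhibition above the screen-wide average plus 3 SD, cut at about 13% in these data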;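 also: forskolin and galanin both at EC90 stimulate the cells; cAMP rise reported by CNG channel membrane potential dye signal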
Target sequence (O60755 1-299 limits assumed): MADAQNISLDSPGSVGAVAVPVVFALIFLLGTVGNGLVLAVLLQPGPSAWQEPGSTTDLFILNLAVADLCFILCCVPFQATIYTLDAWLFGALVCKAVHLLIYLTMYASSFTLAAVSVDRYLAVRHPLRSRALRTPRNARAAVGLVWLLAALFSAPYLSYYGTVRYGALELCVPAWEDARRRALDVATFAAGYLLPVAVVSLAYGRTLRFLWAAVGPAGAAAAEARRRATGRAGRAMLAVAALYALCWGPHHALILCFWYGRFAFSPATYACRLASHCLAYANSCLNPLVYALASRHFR
OX1R antag-2: OX1R (HCRTR1) antagonists, primary screen, fluorescence, CHO/OX1R cells, Fluo-8 calcium, orexin A | actives 0.43% (n = 330,000) | Orexin/Hypocretin receptor type 1 (Homo sapiens), O43613 | inhibition, % at 5 µM | Fluo-8 calcium fluorescence;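 active = inhibition above its plate's threshold, mean inhibition of all tested compounds on the plate plus 3 SD, cut at about 37% in these data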
GPR7 antagonist: GPR7 receptor antagonists, primary screen, cell-based, fluorescence, single concentration; GPR7-expressing cells, fluorescence antagonist assay; inhibition, % at 4.4 µM; actives 1.1% (n = 290,000); in the data active = inhibition above about 16%, passing the limit was not always enough;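 also: cells stimulated with the agonist NPW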
GalR3 antag conf: GalR3 antagonist hit confirmation, cell-based, fluorescence, triplicate | actives 59% (n = 1,600) | AID 652245, 2013 | HEK293 GalR3 CNG cAMP biosensor, membrane potential fluorescence; galR3 fused to GalR1 carboxy tail; challenged with forskolin and galanin at EC90 | inhibition, % at 3 µM | shares compounds with GalR3 antag;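 active = inhibition above the primary screen's cutoff, the mean inhibition of all screened compounds plus 3 SD, cut at about 13% in these data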
CNG parental: nonspecific cAMP agonists in parental HEK-CNG cells, counter-screen for GalR3 antagonist project, cell-based, fluorescence, high throughput. AID 652268, 2013. activation, % at 3 µM. actives 10% (n = 1,600). HEK293-CNG parental cells, cAMP membrane potential fluorescence; normalised: DMSO wells 0%, forskolin wells 100%. shares compounds with GalR3 antag; in the data active = activation above about 1.3%
Large screens that a line does not name were inactive (follow-up assays come after a bar, where shown). Hits are enriched below; roughly 3.1% of the tested compounds scored in any of these assays.

COc1cc(OC)cc(C(=O)Nn2c(C)nc3ccccc3c2=O)c1	none
CCOC(=O)C[N+]1(C)CCN(C(C)=O)CC1	GalR3 antag 13 | GalR3 antag conf inactive | CNG parental inactive
COCc1c(C(=O)N(C)Cc2ccccc2N2CCCC2)oc2ccccc12	none (no result: OX1R antag-1, CHO parental Ca, OX1R antag-2, GPR7 antagonist)
CCOC(=O)c1ccc(NC2=CC(=O)C(=O)c3ccccc32)cc1	none
Cn1c(=O)oc2ccc(S(=O)(=O)Nc3ccc(Cl)cc3[N+](=O)[O-])cc21	none (no result: OX1R antag-1, CHO parental Ca, OX1R antag-2, GPR7 antagonist)
CCOc1ccccc1C1C2=C(COC2=O)Nc2cc3c(cc21)OCO3 (stereo unspecified)	none
C/C(O)=c1/c(=O)nc2cccc3c2=c1c1ccccc1c3=O	GalR3 antag 19 (no result: OX1R antag-1, CHO parental Ca, OX1R antag-2) | GalR3 antag conf 14 | CNG parental inactive
COc1ccc(N2C(=O)c3ccccc3NC2c2ccc(OC)c(Cn3cc([N+](=O)[O-])cn3)c2)cc1 (stereo unspecified)	GalR3 antag 59 | GalR3 antag conf 24 | CNG parental inactive
COc1cccc(C2C3=C(CC(C)(C)CC3=O)Nc3cc(OC)c(OC)cc32)c1 (stereo unspecified)	GalR3 antag 14.7 | GalR3 antag conf 23.0 | CNG parental inactive
Cc1ccc(-c2nn3c(C)nnc3c3ccccc23)cc1S(=O)(=O)NC(C)c1ccccc1 (stereo unspecified)	GalR3 antag 15.1 | GalR3 antag conf 22.9 | CNG parental inactive
COc1ccccc1OCC(=O)Nc1ccccc1C(=O)N1CCCC1	none
CN(CC(=O)Nc1cccc(F)c1)C(=O)CSc1nc2ccccc2s1	none (no result: GPR7 antagonist)
CCOc1ccc(C(C)NC(=O)c2cc(=O)[nH]c3ccccc23)cc1OCC (stereo unspecified)	none
O=[N+]([O-])c1ccc(-c2ccc(S(=O)(=O)NCCN3CCCC3)cc2)cc1	OX1R antag-1 59.1, GalR3 antag 41.5 | GalR3 antag conf inactive | CNG parental inactive
c1ccc2c(c1)nc(NCc1ccc3c(c1)OCO3)n2CCN1CCOCC1	none
COc1cc(OC)c2cc[nH]c2c1	GalR3 antag 18 | GalR3 antag conf inactive | CNG parental inactive
NC(=O)c1oc2ccccc2c1NC(=O)c1ccc(F)cc1	none
Cc1ccc(Nc2c(-c3ccc(N4CCOCC4)cc3)nc3cnccn23)cc1	GalR3 antag 16.0 | GalR3 antag conf inactive | CNG parental inactive
Cc1ccc2c(c1)C1C3CCC(C3)C1S(=O)N2 (stereo unspecified)	GalR3 antag 18.0 | GalR3 antag conf inactive | CNG parental inactive
CCN(CC)c1ccc(/C=N/NC(=S)NCc2ccccc2)c(O)c1	GalR3 antag 12.7 | GalR3 antag conf 25.0 | CNG parental inactive
CCC(=O)c1ccc(OCC(=O)Nc2cccc(S(=O)(=O)N3CCCCCC3)c2)cc1	GalR3 antag 98.2 (no result: OX1R antag-1, CHO parental Ca, OX1R antag-2, GPR7 antagonist) | GalR3 antag conf 97.3 | CNG parental inactive
O=C1Nc2ccccc2C1=Nc1cccc([N+](=O)[O-])c1	none
Cc1ccccc1Nc1c(-c2ccc(N3CCOCC3)cc2)nc2cnccn12	none
COC(=O)CCCN=C1SCCN1Cc1ccccc1	GalR3 antag 15 | GalR3 antag conf inactive | CNG parental inactive

Compound activity deposited in PubChem BioAssay by The Scripps Research Institute Molecular Screening Center.
